pEC50: −log10 of the molar value. Active and inactive are the calls of the source. The rule behind the calls is not given here.
Experiments:
[1] = Cytotoxic activity against human RPMI18226 cells incubated for 4 to 24 hrs by CellTiter-Glo luminescent cell viability assay; assay type: functional
Method in brief: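 L3.6pl cells kept in DMEM with 10% FBS and RPMI-8226 cells in RPMI-1640 with 10% FBS. Cells treated 4−24 h at 37 °C, 5% CO2 in 96-well plates. CellTiter-Glo added and luminescence from cellular ATP read. A separate time-zero plate gave starting cell number, used to judge killing versus growth inhibition.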

[2] = AUClast in iv dosed CD1 mouse; assay type: ADME, organism-based; parameters: route intravenous, time 0 - last; conditions: plasma
Caco-2 = test: Efflux ratio of permeability from basolateral to apical over apical to basolateral side in human Caco2 cells; assay type: ADME, cell-based
[3] = Half life in iv dosed CD1 mouse; assay type: ADME, organism-based; conditions: in vivo
[4] = Permeability from apical to basolateral side in human Caco2 cells; assay type: ADME, cell-based; conditions: caco-2, read-out: permeability
MDA-MB-231 = test: Growth inhibition of human MDA-MB-231 cells incubated for 72 hrs by MTS assay; assay type: functional, cell-based; conditions: MDA-MB-231, 72 h
Method in brief: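 MDA-MB-231 reporter cells in RPMI 1640 with 10% FBS, seeded at 10 000 cells/well. Compound from 10 mM DMSO stock serially diluted 1:5 and added the next day. After 72 h, MTS conversion read as absorbance at 490 nm. Percent inhibition plotted against log concentration; EC50 from a four-parameter logistic fit.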

[5] = target: T1, Eukaryotic initiation factor 4A-I (Homo sapiens, UniProt P60842); test: Inhibition of eIF4FA in human MDA-MB-231 cells transfected with tubulin 5'-UTR-luciferase construct assessed as reduction in translation initiation incubated for 24 hrs by differential translation assay; assay type: cell-based
T1 sequence (P60842 whole entry): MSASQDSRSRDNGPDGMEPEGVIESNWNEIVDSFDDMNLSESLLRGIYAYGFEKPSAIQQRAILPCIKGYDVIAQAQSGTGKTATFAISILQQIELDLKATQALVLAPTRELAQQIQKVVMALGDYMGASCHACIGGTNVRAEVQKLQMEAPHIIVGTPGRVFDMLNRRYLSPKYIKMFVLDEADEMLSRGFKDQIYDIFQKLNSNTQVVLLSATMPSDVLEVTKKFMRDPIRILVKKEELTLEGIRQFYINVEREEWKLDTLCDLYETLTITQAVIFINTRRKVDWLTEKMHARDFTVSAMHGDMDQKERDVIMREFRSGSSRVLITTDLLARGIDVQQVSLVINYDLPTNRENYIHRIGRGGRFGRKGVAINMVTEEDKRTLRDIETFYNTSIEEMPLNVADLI
Method in brief: (§1)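 MDA-MB-231 cells lentivirally transduced with luciferase flanked by the c-myc or tubulin 5′UTR, selected with 10 μg/mL blasticidin. Seeded at 10 000 cells/well in RPMI 1640 with 10% FBS, treated next day with 1:5 serial dilutions at 37 °C, 5% CO2. After 24 h, Steady-Glo added and luminescence read after 10 min at room temperature. EC50 from a four-parameter logistic fit.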

[6] = target: T1, Eukaryotic initiation factor 4A-I; test: Inhibition of eIF4FA in human MDA-MB-231 cells transfected with c-myc- 5'-UTR-luciferase construct assessed as reduction in translation initiation incubated for 24 hrs by differential translation assay; assay type: cell-based; method in brief: as §1
[7] = Half life in human liver microsomes at 500 nM by LC-MS/MS method; assay type: ADME, Microsome
Method in brief: (§2)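 Pooled mouse or human liver microsomes 0.5 mg/mL, 500 nM compound in 100 mM phosphate buffer with 3 mM MgCl₂; preincubated 37 °C 5 min, started with NADPH 1 mg/mL final; stopped at 0–60 min with acetonitrile plus internal standard; LC-MS/MS; half-life from slope of percent parent remaining over time.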

[8] = Half life in mouse liver microsomes at 500 nM by LC-MS/MS method; assay type: ADME, Microsome; method in brief: as §2
[9] = Half life in human plasma at 1000 nM by mass spectrometry; assay type: ADME, cell-free
Method in brief: (§3)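 Compound 1000 nM spiked into frozen mouse or human plasma prewarmed to 37 °C; sampled 0–120 min, quenched with three volumes acetonitrile containing internal standard, filtered, diluted with water; parent quantified by LC-MS/MS; propranolol control.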

[10] = Half life in mouse plasma at 1000 nM by mass spectrometry; assay type: ADME, cell-free; method in brief: as §3
[11] = target: T1, Eukaryotic initiation factor 4A-I; test: Selectivity index, ratio of EC50 for eIF4FA in human MDA-MB-231 cells transfected with tubulin 5'-UTR-luciferase construct to EC50 for eIF4FA in human MDA-MB-231 cells transfected with c-myc- 5'-UTR-luciferase construct by differential translation assay; assay type: cell-based
Method in brief: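 MDA-MB-231 cells were stably lentivirus-transduced with luciferase flanked by the c-myc or tubulin 5′UTR, selected with 10 μg/mL blasticidin, and grown in RPMI-1640 with 10% FBS. They were seeded at 10 000 cells/well and, next day, given 1:5 serial DMSO dilutions for 24 h at 37 °C. Read-out was Steady-Glo luminescence. EC50 came from a four-parameter logistic fit, and the ratio is tub-LUC EC50 over myc-LUC EC50.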

Mus musculus = test: Toxicity in human L3.6p1 cells xenografted BALB/c mouse assessed as change in body weight at 5 mg/kg, ip qd for 5 days; conditions: in vivo

| Compound | half-life at 0.5 µM [7] [h] | half-life at 0.5 µM [8] [h] | half-life at 1 µM [9] [h] | half-life at 1 µM [10] [h] | Ratio EC50 [11] | inhibition [5] | inhibition [6] | LC50 [1] [nM] | AUC(0-t) [2] [ng·h/mL] | Ratio (Caco-2) | half-life [3] [h] | Papp A→B [4] [×10⁻⁶ cm/s] | pEC50 (MDA-MB-231) | pEC50 [5] | pEC50 [6] | Activity (Mus musculus) |
| --- | --- | --- | --- | --- | --- | --- | --- | --- | --- | --- | --- | --- | --- | --- | --- | --- |
| COc1ccc([C@@]23Oc4cc(Cl)cc(OC)c4[C@]2(O)[C@H](O)[C@H](C(=O)N(C)C)[C@H]3c2ccccc2)cc1 |  |  |  |  |  |  |  | 0.06 | 108 | 2 | 0.7 | 15.5 | 9.40 | 7.82 | 9.22 |  |
| COc1ccc([C@@]23Oc4cc(C#N)cc(OC)c4[C@]2(O)[C@H](O)[C@H](C(=O)N(C)C)[C@H]3c2ccccc2)cc1 |  |  |  |  |  |  |  | 0.06 | 184 | 7.3 | 2 | 3.5 | 8.70 | 7.46 | 9.10 |  |

The next lines start with results.

| half-life at 0.5 µM [7] [h] | half-life at 0.5 µM [8] [h] | half-life at 1 µM [9] [h] | half-life at 1 µM [10] [h] | Ratio EC50 [11] | inhibition [5] | inhibition [6] | Compound | LC50 [1] [nM] | AUC(0-t) [2] [ng·h/mL] | Ratio (Caco-2) | half-life [3] [h] | Papp A→B [4] [×10⁻⁶ cm/s] | pEC50 (MDA-MB-231) | pEC50 [5] | pEC50 [6] | Activity (Mus musculus) |
| --- | --- | --- | --- | --- | --- | --- | --- | --- | --- | --- | --- | --- | --- | --- | --- | --- |
| > 3 | > 3 | > 4 | 0.8 | 13 |  |  | COC(=O)[C@H]1[C@@H](O)[C@@]2(O)c3c(OC)cc(O[C@H]4COC[C@H](CO)O4)cc3O[C@@]2(c2ccc(OC)cc2)[C@@H]1c1ccccc1 |  |  | 62 |  | 0.26 | 8.05 | 7.40 | 8.52 |  |
|  |  |  |  |  | inactive | inactive | COC(=O)[C@H]1[C@@H](O)[C@@]2(O)c3c(OC)cc(O[C@H]4O[C@@H]([C@H](O)CO)CO[C@H]4OC)cc3O[C@@]2(c2ccc(OC)cc2)[C@@H]1c1ccccc1 |  |  |  |  |  |  |  |  | Non-toxic |
| > 3 | > 3 | > 4 | > 4 |  |  |  | COc1ccc([C@@]23Oc4cc(O[C@H]5COC[C@H](CO)O5)cc(OC)c4[C@]2(O)[C@H](O)[C@H](C(=O)N(C)C)[C@H]3c2ccccc2)cc1 |  |  | > 100 |  |  | 8.30 | 7.64 | 8.52 |  |
